Calls of active or inactive are those of the source. The rule behind the calls is not given here.
Legend:
[1] = molecular target: Leucine-rich repeat serine/threonine-protein kinase 2 (Homo sapiens) (UniProt Q5S007); settings: HEK293, 1 uM
Mus musculus [2] = assay: Inhibition of LRRK2 in C57BL/6 mouse brain at 100 mg/kg, ip by ADP-acylphosphate probe-based mass spectrometry relative to vehicle-treated control; format: functional
Outline: (§1)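 KiNativ chemical proteomics on brains and spleens from mice dosed intraperitoneally at 3, 10, 30, 50 or 100 mg/kg, compared against vehicle-treated animals. Tissue lysed in 5× volume of detergent-free buffer and labeled with an ADP-acylphosphate probe. After workup and trypsin digestion, probe labeling was quantified by mass spectrometry across >150 protein and lipid kinases. Values reflect 5× dilution relative to intact tissue.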

[3] = test system: Leucine-rich repeat serine/threonine-protein kinase 2 (Homo sapiens), Q5S007 [G2019S]; settings: HEK293, 1 uM
Mus musculus [4] = assay: Inhibition of JNK3 in C57BL/6 mouse brain at 50 and 100 mg/kg, ip by ADP-acylphosphate probe-based mass spectrometry relative to vehicle-treated control; format: functional; settings: C57BL/6, ip, route intraperitoneal
Outline: as §1

[5] = molecular target: T1, Mitogen-activated protein kinase kinase kinase 9 (Homo sapiens, UniProt P80192); assay: Inhibition of MLK1 by radiometric assay
Outline: (§2)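 Radioactivity-based enzymatic kinase assay run in the Dundee profiling panel of 138 kinases. Kinases were first screened at 10 μM inhibitor, with activity expressed relative to a DMSO control. A dose–response analysis then gave the IC50.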
Target sequence in this assay (P80192 whole entry): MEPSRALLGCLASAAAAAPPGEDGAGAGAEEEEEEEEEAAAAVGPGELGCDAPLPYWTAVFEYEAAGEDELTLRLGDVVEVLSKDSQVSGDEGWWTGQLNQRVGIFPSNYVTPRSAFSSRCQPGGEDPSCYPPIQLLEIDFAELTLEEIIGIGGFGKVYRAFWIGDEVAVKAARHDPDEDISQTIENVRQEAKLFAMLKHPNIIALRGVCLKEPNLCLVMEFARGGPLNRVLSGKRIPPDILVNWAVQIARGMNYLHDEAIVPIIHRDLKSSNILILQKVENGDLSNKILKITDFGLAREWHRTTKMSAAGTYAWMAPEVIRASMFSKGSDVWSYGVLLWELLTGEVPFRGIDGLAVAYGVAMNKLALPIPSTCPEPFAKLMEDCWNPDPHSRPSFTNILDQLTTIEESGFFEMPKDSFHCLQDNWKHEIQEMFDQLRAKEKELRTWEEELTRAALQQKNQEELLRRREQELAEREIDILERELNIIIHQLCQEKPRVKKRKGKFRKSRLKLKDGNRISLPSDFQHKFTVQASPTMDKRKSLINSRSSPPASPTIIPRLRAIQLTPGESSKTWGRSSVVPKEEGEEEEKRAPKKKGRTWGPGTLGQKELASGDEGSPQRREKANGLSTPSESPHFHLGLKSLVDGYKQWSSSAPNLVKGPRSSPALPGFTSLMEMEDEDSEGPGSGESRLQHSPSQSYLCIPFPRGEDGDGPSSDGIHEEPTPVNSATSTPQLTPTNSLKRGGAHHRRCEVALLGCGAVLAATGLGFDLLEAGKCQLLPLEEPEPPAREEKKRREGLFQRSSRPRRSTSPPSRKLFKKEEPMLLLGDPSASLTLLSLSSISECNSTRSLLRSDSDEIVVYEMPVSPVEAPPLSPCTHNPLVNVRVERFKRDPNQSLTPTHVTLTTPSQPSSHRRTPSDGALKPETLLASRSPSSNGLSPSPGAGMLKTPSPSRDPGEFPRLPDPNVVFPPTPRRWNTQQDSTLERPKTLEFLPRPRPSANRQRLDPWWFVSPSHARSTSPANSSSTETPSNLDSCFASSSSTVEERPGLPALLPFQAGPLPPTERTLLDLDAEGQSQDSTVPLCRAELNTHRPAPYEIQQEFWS

Mus musculus [6] = assay: Inhibition of LRRK2 autophosphorylation at Ser910 and Ser935 in C57BL/6 mouse brain at 100 mg/kg, ip by immunoblotting analysis relative to vehicle-treated control; format: functional, organism-based; set-up: dose 100 mg/kg
Mus musculus [7] = assay: Half life in mouse at 1 mg/kg, iv; format: ADME, organism-based; set-up: dose 1 mg/kg, route intravenous; settings: in vivo
Outline: (§3)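 Mouse pharmacokinetics run by a contract lab; parameters reported include oral bioavailability (%F), plasma AUClast and half-life. Full PK parameter set is given in the Supporting Information.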

Mus musculus [8] = assay: Inhibition of LRRK2 autophosphorylation at Ser910 and Ser935 in C57BL/6 mouse spleen at 100 mg/kg, ip by immunoblotting analysis relative to vehicle-treated control; format: functional, organism-based; set-up: dose 100 mg/kg
Mus musculus [9] = assay: Inhibition of TBK1 in C57BL/6 mouse brain at 50 and 100 mg/kg, ip by ADP-acylphosphate probe-based mass spectrometry relative to vehicle-treated control; format: functional; settings: C57BL/6, ip, route intraperitoneal
Outline: as §1

[10] = molecular target: T2, MAP kinase-interacting serine/threonine-protein kinase 2 (Homo sapiens, UniProt Q9HBH9); assay: Inhibition of MNK2 at 10 uM by radiometric assay
Outline: (§4)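 Dundee panel of 138 kinases screened at 10 μM compound using radioactivity-based enzymatic assays. Activity was expressed relative to DMSO control.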
Target sequence in this assay (Q9HBH9 whole entry, looked up): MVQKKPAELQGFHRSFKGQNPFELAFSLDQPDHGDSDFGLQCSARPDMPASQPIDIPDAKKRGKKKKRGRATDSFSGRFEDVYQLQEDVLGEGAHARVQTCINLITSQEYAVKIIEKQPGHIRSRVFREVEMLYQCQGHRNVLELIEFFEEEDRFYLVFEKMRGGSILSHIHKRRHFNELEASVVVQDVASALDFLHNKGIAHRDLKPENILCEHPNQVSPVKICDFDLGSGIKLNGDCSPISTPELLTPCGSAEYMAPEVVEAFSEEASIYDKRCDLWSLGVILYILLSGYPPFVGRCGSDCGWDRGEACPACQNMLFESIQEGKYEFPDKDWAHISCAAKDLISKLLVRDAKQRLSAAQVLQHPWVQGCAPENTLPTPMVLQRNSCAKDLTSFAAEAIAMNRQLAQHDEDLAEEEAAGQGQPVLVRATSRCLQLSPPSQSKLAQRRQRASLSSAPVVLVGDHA

[11] = test system: Mast/stem cell growth factor receptor Kit (Homo sapiens), P10721 [L576P]; assay: Inhibition of cKIT L576P mutant at 1 uM by KinomeScan assay
Mus musculus [12] = assay: Inhibition of JNK3 in ip dosed C57BL/6 mouse brain by ADP-acylphosphate probe-based mass spectrometry; format: functional, organism-based
Outline: as §1

Mus musculus [13] = assay: Inhibition of LRRK2 in C57BL/6 mouse brain at 30 mg/kg, ip by ADP-acylphosphate probe-based mass spectrometry relative to vehicle-treated control; format: functional; settings: C57BL/6, Brain, route intraperitoneal
Outline: as §1

[14] = molecular target: T2, MAP kinase-interacting serine/threonine-protein kinase 2; assay: Inhibition of MNK2 by radiometric assay
Outline: as §2
Target sequence in this assay (Q9HBH9 whole entry): as the sequence (Q9HBH9 whole entry, looked up) above

Mus musculus [15] = assay: Inhibition of LRRK2 autophosphorylation at Ser910 and Ser935 in C57BL/6 mouse kidney at 100 mg/kg, ip by immunoblotting analysis relative to vehicle-treated control; format: functional, organism-based; set-up: dose 100 mg/kg
Mus musculus [16] = assay: Inhibition of LRRK2 autophosphorylation at Ser910 and Ser935 in C57BL/6 mouse brain at 10 mg/kg, ip by immunoblotting analysis relative to vehicle-treated control; format: functional, organism-based; set-up: dose 10 mg/kg
Mus musculus [17] = assay: AUClast in mouse at 10 mg/kg, po; format: ADME, organism-based, Plasma; set-up: time 0 - last, dose 10 mg/kg, route oral; settings: in vivo
Outline: as §3

Mus musculus [18] = assay: Inhibition of LRRK2 autophosphorylation at Ser910 and Ser935 in C57BL/6 mouse kidney at 50 mg/kg, ip by immunoblotting analysis relative to vehicle-treated control; format: functional, organism-based; set-up: dose 50 mg/kg
[19] = molecular target: Leucine-rich repeat serine/threonine-protein kinase 2 (Mus musculus) (UniProt Q5S006); assay: Inhibition of LRRK2 autophosphorylation at Ser910 and Ser935 Swiss mouse 3T3 cells by immunoblotting analysis; format: cell-based
Outline: (§5)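 Mouse Swiss 3T3 cells or mouse embryonic fibroblasts were treated with DMSO or increasing concentrations of compound for 90 min. Lysates were immunoblotted for LRRK2 phospho-Ser910, phospho-Ser935 and total LRRK2. Immunoblots were run in duplicate and are representative of at least two independent experiments.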

[20] = molecular target: Leucine-rich repeat serine/threonine-protein kinase 2 (Mus musculus) (UniProt Q5S006); assay: Inhibition of LRRK2 autophosphorylation at Ser910 and Ser935 mouse embryonic fibroblast cells by immunoblotting analysis; format: cell-based
Outline: as §5

[21] = molecular target: T1, Mitogen-activated protein kinase kinase kinase 9; assay: Inhibition of MLK1 at 10 uM by radiometric assay
Outline: as §4
Target sequence in this assay (P80192 whole entry, looked up): as the sequence (P80192 whole entry) above

Liver = assay: Half life in mouse liver microsomes at 1 uM; format: ADME, Microsome
Outline: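 Metabolic stability determined by incubation with mouse liver microsomes; half-life (T1/2) reported in minutes.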

Mus musculus [22] = assay: Inhibition of LRRK2 in ip dosed C57BL/6 mouse brain by ADP-acylphosphate probe-based mass spectrometry; format: functional, organism-based
Outline: as §1

Mus musculus [23] = assay: Inhibition of LRRK2 autophosphorylation at Ser910 and Ser935 in C57BL/6 mouse spleen at 50 mg/kg, ip by immunoblotting analysis relative to vehicle-treated control; format: functional, organism-based; set-up: dose 50 mg/kg
Mus musculus [24] = assay: Inhibition of LRRK2 in ip dosed C57BL/6 mouse spleen by ADP-acylphosphate probe-based mass spectrometry; format: functional, organism-based
Outline: as §1

Mus musculus [25] = assay: Inhibition of LRRK2 in C57BL/6 mouse spleen at 30 to 100 mg/kg, ip by ADP-acylphosphate probe-based mass spectrometry relative to vehicle-treated control; format: functional; settings: dose mg/kg 30-100; route intraperitoneal
Outline: as §1

Mus musculus [26] = assay: Inhibition of LRRK2 in C57BL/6 mouse spleen at 10 mg/kg, ip by ADP-acylphosphate probe-based mass spectrometry relative to vehicle-treated control; format: functional; settings: C57BL/6, Spleen, route intraperitoneal
Outline: as §1

Mus musculus [27] = assay: Inhibition of LRRK2 in C57BL/6 mouse brain at 50 mg/kg, ip by ADP-acylphosphate probe-based mass spectrometry relative to vehicle-treated control; format: functional; settings: C57BL/6, Brain, route intraperitoneal
Outline: as §1

Mus musculus [28] = assay: Inhibition of TBK1 in ip dosed C57BL/6 mouse brain by ADP-acylphosphate probe-based mass spectrometry; format: functional, organism-based
Outline: as §1

Mus musculus [29] = assay: Inhibition of LRRK2 in C57BL/6 mouse spleen at 3 mg/kg, ip by ADP-acylphosphate probe-based mass spectrometry relative to vehicle-treated control; format: functional; settings: C57BL/6, Spleen, route intraperitoneal
Outline: as §1

Mus musculus [30] = assay: Inhibition of JNK1 in C57BL/6 mouse brain at 50 and 100 mg/kg, ip by ADP-acylphosphate probe-based mass spectrometry relative to vehicle-treated control; format: functional; settings: C57BL/6, ip, route intraperitoneal
Outline: as §1

[31] = Oral bioavailability in mouse at 10 mg/kg; format: ADME, organism-based; settings: in vivo
Outline: as §3

Mus musculus [32] = assay: Inhibition of LRRK2 autophosphorylation at Ser910 and Ser935 in C57BL/6 mouse brain at 50 mg/kg, ip by immunoblotting analysis relative to vehicle-treated control; format: functional, organism-based; set-up: dose 50 mg/kg
Mus musculus [33] = assay: Inhibition of JNK2 in C57BL/6 mouse brain at 50 and 100 mg/kg, ip by ADP-acylphosphate probe-based mass spectrometry relative to vehicle-treated control; format: functional; settings: C57BL/6, ip, route intraperitoneal
Outline: as §1

Mus musculus [34] = assay: Inhibition of JNK2 in ip dosed C57BL/6 mouse brain by ADP-acylphosphate probe-based mass spectrometry; format: functional, organism-based
Outline: as §1

Mus musculus [35] = assay: Inhibition of LRRK2 autophosphorylation at Ser910 and Ser935 in C57BL/6 mouse brain at 30 mg/kg, ip by immunoblotting analysis relative to vehicle-treated control; format: functional, organism-based; set-up: dose 30 mg/kg
Mus musculus [36] = assay: Inhibition of JNK1 in ip dosed C57BL/6 mouse brain by ADP-acylphosphate probe-based mass spectrometry; format: functional, organism-based
Outline: as §1

Sequence of Leucine-rich repeat serine/threonine-protein kinase 2 (Mus musculus) (Q5S006 whole entry): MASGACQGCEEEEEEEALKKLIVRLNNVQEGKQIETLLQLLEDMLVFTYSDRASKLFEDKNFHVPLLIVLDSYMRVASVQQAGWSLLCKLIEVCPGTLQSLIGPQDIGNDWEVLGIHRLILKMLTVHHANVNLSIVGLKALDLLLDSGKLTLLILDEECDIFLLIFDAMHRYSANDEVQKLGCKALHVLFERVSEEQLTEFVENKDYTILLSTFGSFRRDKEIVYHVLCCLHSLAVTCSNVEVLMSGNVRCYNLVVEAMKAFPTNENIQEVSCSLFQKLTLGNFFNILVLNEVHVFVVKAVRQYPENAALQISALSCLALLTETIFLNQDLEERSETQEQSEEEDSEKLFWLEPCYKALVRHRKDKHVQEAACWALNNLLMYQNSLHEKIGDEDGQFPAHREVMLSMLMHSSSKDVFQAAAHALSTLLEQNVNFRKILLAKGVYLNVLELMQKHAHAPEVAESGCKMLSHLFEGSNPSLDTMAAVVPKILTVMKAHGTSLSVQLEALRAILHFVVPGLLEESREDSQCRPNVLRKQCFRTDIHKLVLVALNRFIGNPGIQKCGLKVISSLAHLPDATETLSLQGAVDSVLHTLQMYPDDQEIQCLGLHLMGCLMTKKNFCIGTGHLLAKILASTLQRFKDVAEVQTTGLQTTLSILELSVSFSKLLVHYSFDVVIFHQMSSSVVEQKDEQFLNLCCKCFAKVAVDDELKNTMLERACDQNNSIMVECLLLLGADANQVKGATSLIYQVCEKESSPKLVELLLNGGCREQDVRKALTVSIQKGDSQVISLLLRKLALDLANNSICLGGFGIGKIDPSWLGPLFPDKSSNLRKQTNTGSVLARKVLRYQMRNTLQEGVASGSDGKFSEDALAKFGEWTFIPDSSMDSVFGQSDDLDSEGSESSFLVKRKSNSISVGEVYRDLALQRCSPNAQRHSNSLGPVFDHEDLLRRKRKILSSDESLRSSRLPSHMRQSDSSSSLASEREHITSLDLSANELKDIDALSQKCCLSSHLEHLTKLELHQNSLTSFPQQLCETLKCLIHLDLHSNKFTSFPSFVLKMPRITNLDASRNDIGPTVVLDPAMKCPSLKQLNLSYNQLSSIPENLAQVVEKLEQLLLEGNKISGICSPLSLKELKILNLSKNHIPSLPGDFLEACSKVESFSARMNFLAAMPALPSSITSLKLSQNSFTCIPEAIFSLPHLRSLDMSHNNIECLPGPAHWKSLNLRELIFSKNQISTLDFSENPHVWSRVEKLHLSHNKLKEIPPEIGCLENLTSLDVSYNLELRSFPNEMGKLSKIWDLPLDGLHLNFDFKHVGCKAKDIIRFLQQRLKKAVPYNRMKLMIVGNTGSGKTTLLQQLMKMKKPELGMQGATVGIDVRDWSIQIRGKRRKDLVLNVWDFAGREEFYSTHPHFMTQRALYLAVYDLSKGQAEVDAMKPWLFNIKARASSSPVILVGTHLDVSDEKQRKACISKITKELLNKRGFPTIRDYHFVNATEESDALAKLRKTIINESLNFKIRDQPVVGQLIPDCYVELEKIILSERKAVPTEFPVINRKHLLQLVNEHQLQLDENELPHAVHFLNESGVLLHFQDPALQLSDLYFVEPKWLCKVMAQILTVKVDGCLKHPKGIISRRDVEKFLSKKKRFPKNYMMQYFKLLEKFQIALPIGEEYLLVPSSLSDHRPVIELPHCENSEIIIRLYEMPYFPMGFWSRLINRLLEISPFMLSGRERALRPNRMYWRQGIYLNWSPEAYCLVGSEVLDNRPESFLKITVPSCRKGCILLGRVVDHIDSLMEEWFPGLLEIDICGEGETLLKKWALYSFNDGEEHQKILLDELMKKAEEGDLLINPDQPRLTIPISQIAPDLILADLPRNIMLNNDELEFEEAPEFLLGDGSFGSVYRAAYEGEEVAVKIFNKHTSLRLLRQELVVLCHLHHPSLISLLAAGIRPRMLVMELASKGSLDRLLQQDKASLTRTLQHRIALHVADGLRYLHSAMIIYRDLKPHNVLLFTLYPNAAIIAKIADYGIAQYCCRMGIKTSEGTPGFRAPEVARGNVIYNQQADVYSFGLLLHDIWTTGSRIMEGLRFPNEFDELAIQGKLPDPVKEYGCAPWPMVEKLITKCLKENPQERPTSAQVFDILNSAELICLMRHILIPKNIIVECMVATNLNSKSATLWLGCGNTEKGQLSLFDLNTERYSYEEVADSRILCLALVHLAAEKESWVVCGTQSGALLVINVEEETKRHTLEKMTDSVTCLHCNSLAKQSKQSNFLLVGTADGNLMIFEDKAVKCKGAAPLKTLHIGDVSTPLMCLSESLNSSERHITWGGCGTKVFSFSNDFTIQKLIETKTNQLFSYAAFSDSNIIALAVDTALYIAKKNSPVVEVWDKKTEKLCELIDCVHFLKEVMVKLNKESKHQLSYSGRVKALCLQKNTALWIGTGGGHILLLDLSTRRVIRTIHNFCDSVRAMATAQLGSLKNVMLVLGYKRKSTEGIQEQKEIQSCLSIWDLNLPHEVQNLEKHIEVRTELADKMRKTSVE

COc1cc(C(=O)N2CCC(N3CCN(C)CC3)CC2)ccc1Nc1ncc2c(n1)N(C)c1ccccc1C(=O)N2C
inhibition [1]: Active | inhibition (Mus musculus [2]): inactive | inhibition [3]: Active

CNc1nc(Nc2ccc(C(=O)N3CCOCC3)cc2OC)ncc1Cl
inhibition in vivo at 100 mg/kg (Mus musculus [4]): 35% | IC50 [5]: 2100 nM | inhibition (Mus musculus [6]): Active | t1/2 (Mus musculus [7]): 7.8 min | inhibition (Mus musculus [8]): Active | inhibition in vivo at 100 mg/kg (Mus musculus [9]): 35% | inhibition [10]: > 80% | inhibition [11]: Active | inhibition (Mus musculus [12]): Dose-dependent effect | inhibition in vivo at 100 mg/kg (Mus musculus [2]; C57BL/6, Brain, route intraperitoneal): 70% | inhibition in vivo at 30 mg/kg (Mus musculus [13]): 40% | IC50 [14]: 600 nM | inhibition (Mus musculus [15]): Active | inhibition (Mus musculus [16]): Active | AUClast (Mus musculus [17]): 502 ng·h/mL | inhibition (Mus musculus [18]): Active | inhibition [19]: Dose-dependent effect | inhibition [20]: Dose-dependent effect | inhibition [21]: > 80% | t1/2 (Liver): 13 min | inhibition (Mus musculus [22]): Dose-dependent effect | inhibition (Mus musculus [23]): Active | inhibition (Mus musculus [24]): Dose-dependent effect | inhibition (INH) (Mus musculus [25]): >90% | inhibition in vivo at 10 mg/kg (Mus musculus [26]): 80% | inhibition in vivo at 50 mg/kg (Mus musculus [27]): 70% | inhibition (Mus musculus [28]): Dose-dependent effect | inhibition in vivo at 3 mg/kg (Mus musculus [29]): 40% | inhibition in vivo at 100 mg/kg (Mus musculus [30]): 35% | bioavailability [31]: 67% | inhibition (Mus musculus [32]): Active | inhibition in vivo at 100 mg/kg (Mus musculus [33]): 35% | inhibition (Mus musculus [34]): Dose-dependent effect | inhibition (Mus musculus [35]): Active | inhibition (Mus musculus [36]): Dose-dependent effect

From ChEMBL document CHEMBL2169803, “Brain Penetrant LRRK2 Inhibitor” (ACS Med Chem Lett, 2012)
